Drawing on ChEMBL document CHEMBL1139850, “Hypoxia-selective antitumor agents: norsesterterpene peroxides from the marine sponge Diacarnus levii preferentially suppress the growth of tumor cells under hypoxic conditions” (J Nat Prod, 2007), this text covers Activity, inhibition and IC50 for four molecules.

Activity calls are given as the source filed them. The rule behind the calls is not given here.

As usually defined, the inhibition is how much of the control response was suppressed. A low value points to a response near the control. As usually defined, the IC50 is the point on the concentration scale where inhibition reaches its midpoint. Read a low IC50 as greater potency in that assay.

Assay [1] deals with T47D. Put plainly: Antiproliferative activity against T47D cells at 12. 7 uM. It counts as functional, Homo sapiens.
The species entered for assay [2] is Homo sapiens. Put plainly: Inhibition of hypoxia-induced HIF1 activation at 12. 7 uM. Put shortly:
(§1)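 HIF-1 activity was read in transfected cells by a luciferase reporter after a 16 h compound exposure under hypoxia (1% O2:5% CO2:94% N2). Normoxic (5% CO2:95% air) and hypoxia-mimetic (10 µM 1,10-phenanthroline) conditions were run alongside.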

Assay [3] has as its system MCF7. Nature of the assay: Antiproliferative activity against human MCF7 cells under normoxic condition. It counts as functional, cell-based. The gist of the method: (§2)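 Human prostate (DU145, PC-3) and breast (MCF-7, MDA-MB-231, T47D) carcinoma cells were grown in DMEM/F12 with 10% FCS and Pen/Strep. They were seeded at 30,000 cells/well and left overnight. Compound was added with DMSO up to 0.6% final, and plates went 48 h at 37 °C, hypoxic (1% O2:5% CO2:94% N2) or normoxic (5% CO2:95% air). Read-out was neutral red, A540 corrected at 630 nm, in quadruplicate.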

Assay [4] relates to MDA-MB-231. Nature of the assay: Antiproliferative activity against human MDA-MB-231 cells under normoxic condition. It counts as functional, cell-based. Put shortly:
as §2

Assay [5] concerns DU-145. Put plainly: Antiproliferative activity against human DU145 cells under normoxic condition. It counts as functional, cell-based. Put shortly: as §2
Assay [6] relates to T47D. Nature of the assay: Antiproliferative activity against human T47D cells under hypoxic condition. It counts as functional, cell-based. Put shortly:
as §2

In assay [7] the test system is PC-3. Nature of the assay: Antiproliferative activity against human PC3 cells under hypoxic condition. It counts as functional, cell-based. The gist of the method: as §2
The test system of assay [8] is PC-3. Put plainly: Antiproliferative activity against human PC3 cells under normoxic condition. It counts as functional, cell-based. The gist of the method: as §2
Assay [9] relates to MCF7. Put plainly: Antiproliferative activity against human MCF7 cells under hypoxic condition. It counts as functional, cell-based. The gist of the method: as §2
Assay [10] concerns T47D. Put plainly: Antiproliferative activity against human T47D cells under normoxic condition. It counts as functional, cell-based. The gist of the method:
as §2

The subject of assay [11] is DU-145. Put plainly: Antiproliferative activity against human DU145 cells under hypoxic condition. It counts as functional, cell-based. Put shortly: as §2
For assay [12], the system named is MDA-MB-231. Put plainly: Antiproliferative activity against human MDA-MB-231 cells under hypoxic condition. It counts as functional, cell-based. Put shortly:
as §2

For assay [13], the species on record is Homo sapiens. Put plainly: Inhibition of hypoxia induced HIF-1 activation at 1.27 uM. Put shortly: as §1
The subject of assay [14] is T47D. Nature of the assay: Antiproliferative activity against T47D cells after 16 hrs at 12. 7 uM. It counts as functional, Homo sapiens.
The subject of assay [15] is T47D. Nature of the assay: Antiproliferative activity against T47D cells at 1.27 uM. It counts as functional, cell-based. As to conditions: Homo sapiens.
Assay [16] deals with MDA-MB-231. Nature of the assay: Antiproliferative activity against human MDA-MB-231 cells at 0.3 uM. It counts as functional, cell-based. The gist of the method: as §2

For the molecule `COC(=O)[C@@H](C)[C@H]1CC[C@](C)(CCC/C(C)=C/CC2C(C)=CCCC2(C)C)OO1` (relative stereo) [DIACARNOXIDE D], the Activity result in the assay with T47D [1] was “<=30%”. The same molecule displayed an inhibition in the assay filed under Homo sapiens [2] of less than 30%.
In the case of `C=C1CCCC(C)(C)C1CCC(C)CCC[C@@]1(C)CC[C@H]([C@H](C)C(=O)OC)OO1` (relative stereo) [DIACARNOXIDE A], the IC50 in the assay on MCF7 [3] is greater than 30 µM; in the assay on MDA-MB-231 [4] it was 17.8 µM; in the assay with DU-145 [5], greater than 30 µM; in the assay on T47D [6], 26.9 µM; in the assay on PC-3 [7], greater than 30 µM; in the assay with PC-3 [8], greater than 30 µM. The IC50 with MCF7 [9] was greater than 30 µM; with T47D [10] it was 14.7 µM; with DU-145 [11] it was greater than 30 µM; in the assay with MDA-MB-231 [12], 17.8 µM. Further, the Activity entry in the assay with T47D [1] is “<=30%”. The molecule further registered an inhibition in the assay listed under Homo sapiens [2] of less than 30%.
Turning to `COC(=O)[C@@H](C)[C@H]1CC[C@](C)(CCCC(C)CCC2=C(C)CCCC2(C)C)OO1` (relative stereo) [DIACARNOXIDE C], the Activity result in the assay with T47D [1] is “<=30%”. In the assay filed under Homo sapiens [2], this molecule displayed an inhibition of less than 30%.
`C=C1CCCC(C)(C)C1CCC(C)CCC[C@@]1(C)CC[C@H]([C@H](C)C(=O)O)OO1` (relative stereo) [DIACARNOXIDE B]: the half-maximal inhibitory concentration (IC50) stood at 13.8 µM in the assay with MCF7 [3]; 13.3 µM in the assay on MDA-MB-231 [4]; 6.6 µM in the assay with DU-145 [5]; 6 µM in the assay with T47D [6]; 12.9 µM with PC-3 [7]; 16.7 µM in the assay with PC-3 [8]. For the same molecule, the concentration for half-maximal inhibition (IC50) amounted to 6.6 µM with MCF7 [9], 5.6 µM in the assay with T47D [10], 5.3 µM with DU-145 [11] and 5.6 µM with MDA-MB-231 [12]. Also, the result in the assay filed under Homo sapiens [13] and in the assay with T47D [15] was inactive. In addition, the Activity with T47D [14] is listed as 97%. Besides, the outcome in the assay with MDA-MB-231 [16] was Active. In addition, in the assay listed under Homo sapiens [2], the inhibition came out at 95%.
